# High-throughput results as filed in PubChem.
# T cruzi inh: T. cruzi replication inhibition; T. cruzi beta-gal in NIH3T3, luminescence, 90 h; inhibition, % (test concentration not listed); actives 1.4% (n = 300,000); AID 1885;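 active = mean inhibition across valid replicates above about 55%, limit read from the data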;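 note: signal also drops with host cell toxicity which is not excluded here; 0% = plate median of DMSO wells and 100% = zero luminescence signal; higher percent means less beta-gal luminescence so fewer parasites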
#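 System: NIH/3T3 fibroblasts plus reporter T. cruzi. Medium: DMEM plus 2% FBS. Probe or stimulus: 5000 reporter trypomastigotes per well. Compound: single 50 nL compound addition per well in DMSO. Incubation: co-culture of at least 90 h after 3 h attachment. Detection: GalScreen β-gal luminescence, detergent lysis, 60 min. Evaluation: parasite load inhibition, %.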
# Calb FLC: affects C. albicans growth with fluconazole. actives 0.57% (n = 300,000). growth inhibition, % (test concentration not listed). C. albicans CaCi-2 + fluconazole, Alamar Blue growth, 48 h;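 active = growth inhibition above about 58% in most replicates, limit read from the data, passing the limit was not always enough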;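 note: all wells also contain fluconazole at 8 µg/ml as a sub-toxic cotreatment; 0% = median of DMSO wells and 100% = median of geldanamycin control wells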
# Mdm2 MdmX PPI: disrupts the human Mdm2-MdmX interaction | O15151+Q00987 | SaOS-2 split-luciferase Mdm2/MdmX complementation, luminescence | inhibition, % at 8 µM | actives 3% (n = 330,000) | AID 485346;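 active = inhibition of at least 50% at 8 µM in the primary screen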
# Target sequence (O15151 whole entry, looked up): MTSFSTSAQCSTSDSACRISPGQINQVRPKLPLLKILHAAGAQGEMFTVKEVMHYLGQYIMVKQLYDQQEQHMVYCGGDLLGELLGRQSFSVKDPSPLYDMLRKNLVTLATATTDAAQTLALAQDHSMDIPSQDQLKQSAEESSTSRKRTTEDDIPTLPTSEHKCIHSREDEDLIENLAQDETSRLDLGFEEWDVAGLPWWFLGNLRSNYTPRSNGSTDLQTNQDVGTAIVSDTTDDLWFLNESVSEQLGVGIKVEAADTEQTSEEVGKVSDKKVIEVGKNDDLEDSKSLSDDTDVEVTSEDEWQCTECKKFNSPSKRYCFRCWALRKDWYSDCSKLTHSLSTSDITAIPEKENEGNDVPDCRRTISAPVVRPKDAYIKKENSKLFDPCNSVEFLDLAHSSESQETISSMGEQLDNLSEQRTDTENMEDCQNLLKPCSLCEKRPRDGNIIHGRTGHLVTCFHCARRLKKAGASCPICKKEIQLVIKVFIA
# Target sequence (Q00987 whole entry, looked up): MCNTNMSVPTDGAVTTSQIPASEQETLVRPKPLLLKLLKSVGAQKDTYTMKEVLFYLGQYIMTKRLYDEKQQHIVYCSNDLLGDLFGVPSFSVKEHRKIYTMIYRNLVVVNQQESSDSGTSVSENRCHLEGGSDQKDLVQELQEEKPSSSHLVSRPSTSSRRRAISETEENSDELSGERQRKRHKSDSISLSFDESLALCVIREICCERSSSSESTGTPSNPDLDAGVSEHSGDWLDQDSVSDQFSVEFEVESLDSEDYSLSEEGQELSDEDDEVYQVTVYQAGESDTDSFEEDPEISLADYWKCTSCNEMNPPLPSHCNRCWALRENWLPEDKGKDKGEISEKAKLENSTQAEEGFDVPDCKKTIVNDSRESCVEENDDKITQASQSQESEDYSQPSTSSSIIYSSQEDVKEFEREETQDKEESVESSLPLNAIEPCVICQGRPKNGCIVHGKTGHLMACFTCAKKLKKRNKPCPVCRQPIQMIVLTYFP
# NALP3 yeast inh: NALP3 inhibition in yeast; Yeast reconstituted NLRP3/ASC/caspase-1, beta-gal luminescence, 24 h; actives 0.39% (n = 330,000); AID 2825; inhibition, % at 10 µM;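 active = inhibition of 50% or more; inactive = inhibition below 50%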;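 note: plate controls were induced DMSO wells for no effect and uninduced yeast grown without galactose for full effect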
# Beta cell apopt: beta cell apoptosis inhibition | INS-1E cytokine-induced death, ATP luminescence, 48 h; percent of positive-control rescue, neutral wells zero | protection from apoptosis, % (concentration not given with the values) | actives 0.8% (n = 300,000) | AID 435005;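 active = Every replicate reaches about 75%, or at least half do and their mean reaches it too, limit read from the data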;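 note: 0% = cytokine-treated negative control wells and 100% = positive control rescue; higher means more ATP so stronger rescue from cytokine killing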
# CSC inhib: cancer stem cell inhibition; cancer stem cell-like cells viability, luminescence; inhibition, % at 7.5 µM; actives 1.1% (n = 300,000); in the data active = inhibition above about 75%; tested in HMLE shEcad cells
# Mdm2-MdmX conf: confirmation of human Mdm2/MdmX interaction inhibitors. shares compounds with Mdm2 MdmX PPI. Mdm2-MdmX binding, luminescent assay. inhibition, % at 8 µM. actives 55% (n = 10,000). AID 489028; in the data active = inhibition above about 40%
# FLuc counter: inhibits full-length luciferase, flagging false Mdm2/MdmX hits | shares compounds with Mdm2 MdmX PPI | SaOS-2 full-length luciferase counterscreen, luminescence | inhibition, % at 8 µM | actives 77% (n = 6,200);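 active = mean inhibition at 8 µM reaching about 37%, which flags the compound as non-specific, limit read from the data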;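 note: p53-null SaOS-2 cells with luciferase driven by a doxycycline-inducible promoter; compound on cells about two nights before reading with doxycycline added after day one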
# Active calls of the source: *; ? = inconclusive; . = not tested or not shown; + = active, no number. Sampled rows, rich in hits. Any-hit rate of the full collection: about 5.3%.
SMILES,T cruzi inh,Calb FLC,Mdm2 MdmX PPI,NALP3 yeast inh,Beta cell apopt,CSC inhib,Mdm2-MdmX conf,FLuc counter
COC(=O)c1c(C)n(-c2ccc(C)cc2)c2ccc(O)cc12,4.4,69.5,52.6*,16.5,.,.,45.6*,54.7*
Cc1cc(Br)ccc1NC(=O)CNC(=O)CSc1ncccn1,.,.,-5.2,4.1,-2.4,8.5,.,.
COc1cc(C)c(Cl)cc1S(=O)(=O)N1CCCC1,4.1,6.3,14.3,-24.3,-4.6,-7.4,.,.
O=C(CCCN1C(=O)/C(=C/c2cccs2)SC1=S)Nc1cccc(O)c1,12.5,1.9,88.7*,19.8,-2.7,35.9,79.7*,73.0*
Cc1cccc(/C=C/C(=O)c2cc(Br)ccc(=O)c2O)c1,43.0,99.6*,54.4*,11.5,38.0,102.9*,36.4,73.0*
O=C(O)c1ccccc1OC(C(=O)Nc1cc(Cl)cc(Cl)c1)c1ccccc1 (centres undefined),20.8,-4.7,76.5*,22.6,17.5,6.8,25.8,.
C=CCn1c(SCC(=O)Nc2ccc(F)cc2F)nc2c([nH]c3ccccc32)c1=O,-4.1,.,64.6*,18.6,-2.1,-14.8,51.9*,26.8
O=C(Nc1ccc(F)cc1)c1nc(S(=O)(=O)Cc2ccccc2)ncc1Cl,-19.1,-6.0,95.8*,31.9,39.6,107.9*,94.5*,52.1*
Cc1ccc(CS(=O)(=O)Cc2ccc(C(=O)NC3CC3)o2)cc1,-3.1,-6.4,-10.7,12.5,2.0,-8.1,.,.
COc1ccc(-c2csc(NC(=O)c3ccccc3Br)c2C(=O)O)cc1,6.7,-0.3,-24.0,42.4,-2.6,3.1,.,.
Cc1ccc2nc(-c3ccccn3)c(Nc3ccccc3C)n2c1,61.7*,29.6,85.5*,11.8,101.0*,?,75.0*,35.8
CCC(=O)c1ccc(OCC(=O)OCC(=O)N2CCN(c3ccc(OC)cc3)CC2)cc1,-2.5,-2.3,-0.4,9.6,.,3.3,.,.
CC(C)c1ccc(OCC(=O)NCc2ccco2)cc1,-11.0,8.1,5.1,20.0,-8.6,0.2,.,.
Brc1ccc2nc(-c3c[nH]c4ccccc34)cn2c1,-3.7,18.6,-268.4,34.3,-2.2,-5.1,.,.
Cc1ccc([N+](=O)[O-])cc1NC(=O)CN(C(=O)c1ccccc1Cl)C1CCCCC1,12.1,-1.5,-7.0,7.2,-0.6,-5.2,.,.
O=C1N=C(N2CCCCC2)SC1=C1CCCC1,-3.0,5.6,-17.1,13.4,4.4,0.3,.,.
Cc1ccccc1-n1c(CSC(=N)N)nc2ccccc2c1=O,15.1,9.0,-31.2,8.1,-5.7,-11.7,.,.
COC(=O)C(CC(=O)c1ccc(Br)cc1)n1ccnc1 (centres undefined),40.3,2.3,98.5*,-2.0,.,.,14.9,.
CCOC(=O)c1nnn(-c2ccccc2)c1C,-10.1,39.3,-2.3,17.4,-9.9,-11.9,.,.
COc1ccc(OC)c(-c2nnc3n2N=C(c2ccc(OC)c(OC)c2)CS3)c1,.,.,66.4*,-4.0,39.3,.,60.0*,79.0*
COC(=O)[C@@]1(C)[C@H]2C(=O)N(Cc3ccccc3)C(=O)[C@H]2[C@H]2CN=C(SCc3ccc(Cl)cc3)N21,.,.,97.5*,.,.,.,99.6*,55.6*
COc1cc2c3c(c1)C(C)=CC(C)(C)N3C(=O)C2=O,-2.9,-39.3,55.5*,18.4,13.7,10.9,26.3,.
CCCCN1C(=O)C(=O)c2cc(Cl)ccc21,.,.,54.3*,9.0,5.2,33.0,19.6,.
COc1ccccc1-c1cn[nH]c1-c1ccc(OCc2ccc(F)cc2)cc1O,22.6,-5.9,29.6,12.8,8.1,?,.,.
O=c1c2ccccc2nc(/C=C/c2cc(Br)ccc2O)n1CCO,-14.9,-1.9,64.9*,-3.2,-6.9,53.3,56.6*,32.4
SMILES,T cruzi inh,Calb FLC,Mdm2 MdmX PPI,NALP3 yeast inh,Beta cell apopt,CSC inhib,Mdm2-MdmX conf,FLuc counter
COc1ccccc1-c1nnc(NC(=O)c2ccc3c(c2)OCO3)s1,-9.7,-1.3,90.3*,9.0,-4.8,0.6,65.7*,84.8*
Cc1cc(NC(=O)c2sccc2C)n(-c2nc3ccccc3[nH]2)n1,39.0,22.4,58.7*,15.9,.,-1.2,25.6,.
COc1ccc(CCNC(=O)/C(C#N)=C2\N=C(NC(=O)c3ccco3)c3ccccc32)cc1,-2.1,-2.2,52.5*,25.1,-5.9,7.5,-12.9,.
COc1ccc(NC(=S)NCc2ccc(F)cc2)c(OC)c1,-9.1,-20.7,9.6,23.1,1.0,-12.3,.,.
CC(OC(=O)/C=C/c1ccccc1)C(=O)Nc1cccc(C#N)c1 (centres undefined),-6.1,-4.4,55.8*,3.5,-3.8,4.9,58.2*,95.2*
CCn1cc(CN2CCC(n3nccc3NC(=O)CCOc3ccccc3)CC2)cn1,2.1,5.0,-10.8,4.6,3.0,7.2,.,.
CCn1c(=O)c(=O)[nH]c2cc(C(=O)NC3CC3)ccc21,-8.2,2.5,-13.8,6.8,-8.6,-7.2,.,.
COC(=O)CSC1=C(C#N)C(c2ccc3c(c2)OCO3)C2=C(CCCC2=O)N1 (centres undefined),7.7,11.2,10.5,19.9,.,-2.6,.,.
O=C(NCc1ccc(F)cc1)c1ccc(CS(=O)(=O)Cc2ccc(F)cc2)o1,4.6,2.9,14.9,15.6,2.7,1.4,.,.
CO/N=C/c1c(C(=O)OC)nn(-c2ccccc2)c1Cl,.,10.8,-7.2,28.4,-7.1,1.8,.,.
Cc1cc(C(=O)CCl)c(C)n1CCc1ccc(F)cc1,72.6*,-32.7,91.9*,-86.0,34.0,56.4,61.8*,34.4
COC(=O)c1cc(NC(=O)CC2C(=O)NCCN2C(=O)c2ccccc2)cc(C(=O)OC)c1 (centres undefined),1.4,-2.5,4.2,15.4,-3.3,-17.1,.,.
COc1ccc(Nc2nc(-c3cccs3)nc3ccccc23)cc1S(=O)(=O)N1CCOCC1,54.6*,-3.1,85.5*,3.4,28.6,38.1,82.4*,57.2*
Cc1ccc(N2C(=O)N3[C@H]4c5ccccc5OC[C@@H]4[C@@H](c4ccccc4)[C@@]3(C)C2=O)cc1,16.8,29.6,51.7*,24.4,-2.4,.,17.2,.
